Results reported in ChEMBL document CHEMBL1129483, “Antitumor 2-(aminocarbonyl)-1,2-bis(methylsulfonyl)-1-(2-chloroethyl)- hydrazines” (1996).
Values joined by “and” are separate entries in the source; they are usually repeats but may differ in a detail not shown here. Identical values can stand only once.

The compounds below were run on Mus musculus (assay: Average percent change in body weight from onset to termination of therapy at dose 5(mg/kg)). Conditions: not given.
Type: functional
Summary of the method: (§1)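 CD2F1 mice implanted ip with 10^5 L1210 leukemia cells (kept by serial passage in culture and periodic ip passage in donor mice). Drug given ip in 100% DMSO, at most 0.025 mL, once daily for 6 consecutive days starting 24 h after implantation. Groups of 5–10 mice; vehicle-treated tumor-bearing controls. Body weight change is the average percent from onset to termination of therapy, used as a toxicity index.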
Compound `CCOC(=O)C(Cc1ccccc1)NC(=O)N(N(CCCl)S(C)(=O)=O)S(C)(=O)=O` (centres undefined) has a Change of -2.5%. In the case of `CCOC(=O)CNC(=O)N(N(CCCl)S(C)(=O)=O)S(C)(=O)=O`, the Change is reported as -1.5%. `CCOC(=O)C(C)NC(=O)N(N(CCCl)S(C)(=O)=O)S(C)(=O)=O` (centres undefined) showed a Change of -2%.

Each compound was assayed on Mus musculus (assay: Average percent change in body weight from onset to termination of therapy at dose 100(mg/kg)). Conditions: not given.
Type: functional
Summary of the method: as §1
`CCOC(=O)C(Cc1ccccc1)NC(=O)N(N(CCCl)S(C)(=O)=O)S(C)(=O)=O` (centres undefined) gave a Change of -2%. In the case of `CCOC(=O)CNC(=O)N(N(CCCl)S(C)(=O)=O)S(C)(=O)=O`, the Change is reported as -4%. Compound `CCOC(=O)C(C)NC(=O)N(N(CCCl)S(C)(=O)=O)S(C)(=O)=O` (centres undefined) has a Change of -2.5%.

These compounds were tested on Mus musculus (assay: Average percent change in body weight from onset to termination of therapy at dose 150(mg/kg)). Conditions: not given.
Type: functional
Summary of the method: as §1
`CCOC(=O)C(Cc1ccccc1)NC(=O)N(N(CCCl)S(C)(=O)=O)S(C)(=O)=O` (centres undefined) showed a Change of -5%.

These compounds were tested on Mus musculus (assay: Average survival time of treated /control mice*100 was determined at a daily dose of 5 mg/kg). Conditions: not given.
Type: functional
Summary of the method: (§2)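 L1210 leukemia cells kept by serial passage in culture. 10^5 cells given ip to CD2F1 mice. Drug in 100% DMSO given ip once daily for 6 days starting 24 h after implant. 5–10 mice per group, with vehicle-treated controls. %T/C is average survival time of treated mice over controls ×100. 60-day survivors (cures) are excluded from the calculation.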
`CCOC(=O)C(Cc1ccccc1)NC(=O)N(N(CCCl)S(C)(=O)=O)S(C)(=O)=O` (centres undefined) was tested, and the T/C was 147%. `CCOC(=O)CNC(=O)N(N(CCCl)S(C)(=O)=O)S(C)(=O)=O` gave a T/C of 151%. Work on `CCOC(=O)C(C)NC(=O)N(N(CCCl)S(C)(=O)=O)S(C)(=O)=O` (centres undefined) yielded a T/C of 170%.

The compounds below were run on Mus musculus (assay: Average percent change in body weight from onset to termination of therapy at dose 15(mg/kg)). Conditions: not given.
Type: functional
Summary of the method: as §1
`CCOC(=O)C(Cc1ccccc1)NC(=O)N(N(CCCl)S(C)(=O)=O)S(C)(=O)=O` (centres undefined) gave a Change of -1.9%. Work on `CCOC(=O)CNC(=O)N(N(CCCl)S(C)(=O)=O)S(C)(=O)=O` yielded a Change of -0.5%. With `CCOC(=O)C(C)NC(=O)N(N(CCCl)S(C)(=O)=O)S(C)(=O)=O` (centres undefined) the Change was -0.5%.

What follows are compounds tested on Mus musculus (assay: Average survival time of treated /control mice*100 was determined at a daily dose of 20 mg/kg). Conditions: not given.
Type: functional
Summary of the method: as §2
In the case of `CCOC(=O)C(Cc1ccccc1)NC(=O)N(N(CCCl)S(C)(=O)=O)S(C)(=O)=O` (centres undefined), the T/C is reported as 174%. With `CCOC(=O)C(C)NC(=O)N(N(CCCl)S(C)(=O)=O)S(C)(=O)=O` (centres undefined) the T/C was 227%.

Same assay, conditions: 20 mg/kg
With `CCOC(=O)CNC(=O)N(N(CCCl)S(C)(=O)=O)S(C)(=O)=O` the T/C was 191% and 138%.

The compounds below were run on Mus musculus (assay: %60 day survivors were determined for the compound as the mouse […] at dose 150 mg/kg). Conditions: not given.
Type: functional
Summary of the method: (§3)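 L1210 leukemia cells kept by serial passage in culture. 10^5 cells given ip to CD2F1 mice. Drug in 100% DMSO, at most 0.025 mL, given ip once daily for 6 consecutive days starting 24 h after implant. 5–10 mice per group, with vehicle-treated tumor-bearing controls. Value is the percentage of mice alive and symptom-free 60 days after tumor implant.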
For `CCOC(=O)C(Cc1ccccc1)NC(=O)N(N(CCCl)S(C)(=O)=O)S(C)(=O)=O` (centres undefined), the Survivors was 20%.

Each compound was assayed on Mus musculus (assay: Average percent change in body weight from onset to termination of therapy at dose 75(mg/kg)). Conditions: not given.
Type: functional
Summary of the method: as §1
Work on `CCOC(=O)CNC(=O)N(N(CCCl)S(C)(=O)=O)S(C)(=O)=O` yielded a Change of -1.5%. Work on `CCOC(=O)C(C)NC(=O)N(N(CCCl)S(C)(=O)=O)S(C)(=O)=O` (centres undefined) yielded a Change of -2.5%.

What follows are compounds tested on Mus musculus (assay: Average survival time of treated /control mice*100 was determined at a daily dose of 25 mg/kg). Conditions: not given.
Type: functional
Summary of the method: as §2
`CCOC(=O)C(Cc1ccccc1)NC(=O)N(N(CCCl)S(C)(=O)=O)S(C)(=O)=O` (centres undefined) showed a T/C of 177%. `CCOC(=O)C(C)NC(=O)N(N(CCCl)S(C)(=O)=O)S(C)(=O)=O` (centres undefined) gave a T/C of 239%.

The compounds below were run on Mus musculus (assay: Average survival time of treated /control mice*100 was determined at a daily dose of 100 mg/kg). Conditions: not given.
Type: functional
Summary of the method: as §2
For `CCOC(=O)CNC(=O)N(N(CCCl)S(C)(=O)=O)S(C)(=O)=O`, the T/C was 115%.

Each compound was assayed on Mus musculus (assay: Average percent change in body weight from onset to termination of therapy at dose 10(mg/kg)). Conditions: not given.
Type: functional
Summary of the method: as §1
With `CCOC(=O)C(Cc1ccccc1)NC(=O)N(N(CCCl)S(C)(=O)=O)S(C)(=O)=O` (centres undefined) the Change was -0.5%. For `CCOC(=O)CNC(=O)N(N(CCCl)S(C)(=O)=O)S(C)(=O)=O`, the Change was -1.4%. In the case of `CCOC(=O)C(C)NC(=O)N(N(CCCl)S(C)(=O)=O)S(C)(=O)=O` (centres undefined), the Change is reported as -1.4%.

These compounds were tested on Mus musculus (assay: Average survival time of treated /control mice*100 was determined at a daily dose of 150 mg/kg). Conditions: not given.
Type: functional
Summary of the method: as §2
In the case of `CCOC(=O)C(Cc1ccccc1)NC(=O)N(N(CCCl)S(C)(=O)=O)S(C)(=O)=O` (centres undefined), the T/C is reported as 169%.

Each compound was assayed on Mus musculus (assay: Average survival time of treated /control mice*100 was determined at a daily dose of 75 mg/kg). Conditions: not given.
Type: functional
Summary of the method: as §2
`CCOC(=O)CNC(=O)N(N(CCCl)S(C)(=O)=O)S(C)(=O)=O` was tested, and the T/C was 119%.

Each compound was assayed on Mus musculus (assay: %60 day survivors were determined for the compound as the mouse […] at dose 25 mg/kg). Conditions: not given.
Type: functional
Summary of the method: as §3
In the case of `CCOC(=O)CNC(=O)N(N(CCCl)S(C)(=O)=O)S(C)(=O)=O`, the Survivors is reported as 100%. With `CCOC(=O)C(C)NC(=O)N(N(CCCl)S(C)(=O)=O)S(C)(=O)=O` (centres undefined) the Survivors was 60%.

What follows are compounds tested on Mus musculus (assay: %60 day survivors were determined for the compound as the mouse […] at dose 100 mg/kg). Conditions: not given.
Type: functional
Summary of the method: as §3
`CCOC(=O)C(Cc1ccccc1)NC(=O)N(N(CCCl)S(C)(=O)=O)S(C)(=O)=O` (centres undefined) was tested, and the Survivors was 100%.

Each compound was assayed on Mus musculus (assay: Average survival time of treated /control mice*100 was determined at a daily dose of 15 mg/kg). Conditions: not given.
Type: functional
Summary of the method: as §2
`CCOC(=O)C(Cc1ccccc1)NC(=O)N(N(CCCl)S(C)(=O)=O)S(C)(=O)=O` (centres undefined) gave a T/C of 160%. In the case of `CCOC(=O)CNC(=O)N(N(CCCl)S(C)(=O)=O)S(C)(=O)=O`, the T/C is reported as 202%. Compound `CCOC(=O)C(C)NC(=O)N(N(CCCl)S(C)(=O)=O)S(C)(=O)=O` (centres undefined) has a T/C of 185%.

The compounds below were run on Mus musculus (assay: Average percent change in body weight from onset to termination of therapy at dose 50(mg/kg)). Conditions: not given.
Type: functional
Summary of the method: as §1
Work on `CCOC(=O)C(Cc1ccccc1)NC(=O)N(N(CCCl)S(C)(=O)=O)S(C)(=O)=O` (centres undefined) yielded a Change of -2%. For `CCOC(=O)CNC(=O)N(N(CCCl)S(C)(=O)=O)S(C)(=O)=O`, the Change was -2.5%. Work on `CCOC(=O)C(C)NC(=O)N(N(CCCl)S(C)(=O)=O)S(C)(=O)=O` (centres undefined) yielded a Change of -3.3%.

Each compound was assayed on Mus musculus (assay: Average survival time of treated /control mice*100 was determined at a daily dose of 10 mg/kg). Conditions: not given.
Type: functional
Summary of the method: as §2
`CCOC(=O)C(Cc1ccccc1)NC(=O)N(N(CCCl)S(C)(=O)=O)S(C)(=O)=O` (centres undefined) was tested, and the T/C was 165%. Work on `CCOC(=O)CNC(=O)N(N(CCCl)S(C)(=O)=O)S(C)(=O)=O` yielded a T/C of 202%. For `CCOC(=O)C(C)NC(=O)N(N(CCCl)S(C)(=O)=O)S(C)(=O)=O` (centres undefined), the T/C was 178%.

These compounds were tested on Mus musculus (assay: %60 day survivors were determined for the compound as the mouse […] at dose 10 mg/kg). Conditions: not given.
Type: functional
Summary of the method: as §3
Work on `CCOC(=O)CNC(=O)N(N(CCCl)S(C)(=O)=O)S(C)(=O)=O` yielded a Survivors of 20%. Work on `CCOC(=O)C(C)NC(=O)N(N(CCCl)S(C)(=O)=O)S(C)(=O)=O` (centres undefined) yielded a Survivors of 20%.

Each compound was assayed on Mus musculus (assay: %60 day survivors were determined for the compound as the mouse […] at dose 20 mg/kg). Conditions: not given.
Type: functional
Summary of the method: as §3
`CCOC(=O)CNC(=O)N(N(CCCl)S(C)(=O)=O)S(C)(=O)=O` was tested, and the Survivors was 20%.

Each compound was assayed on Mus musculus (assay: Average percent change in body weight from onset to termination of therapy at dose 20(mg/kg)). Conditions: not given.
Type: functional
Summary of the method: as §1
For `CCOC(=O)C(Cc1ccccc1)NC(=O)N(N(CCCl)S(C)(=O)=O)S(C)(=O)=O` (centres undefined), the Change was -1.9%. `CCOC(=O)CNC(=O)N(N(CCCl)S(C)(=O)=O)S(C)(=O)=O` showed a Change of -3.7%. In the case of `CCOC(=O)C(C)NC(=O)N(N(CCCl)S(C)(=O)=O)S(C)(=O)=O` (centres undefined), the Change is reported as -1.5%.

These compounds were tested on Mus musculus (assay: Average percent change in body weight from onset to termination of therapy at dose 25(mg/kg)). Conditions: not given.
Type: functional
Summary of the method: as §1
For `CCOC(=O)C(Cc1ccccc1)NC(=O)N(N(CCCl)S(C)(=O)=O)S(C)(=O)=O` (centres undefined), the Change was -0.9%. For `CCOC(=O)CNC(=O)N(N(CCCl)S(C)(=O)=O)S(C)(=O)=O`, the Change was -0.5%. `CCOC(=O)C(C)NC(=O)N(N(CCCl)S(C)(=O)=O)S(C)(=O)=O` (centres undefined) gave a Change of -2.5%.

These compounds were tested on Mus musculus (assay: %60 day survivors were determined for the compound as the mouse […] at dose 75 mg/kg). Conditions: not given.
Type: functional
Summary of the method: as §3
In the case of `CCOC(=O)CNC(=O)N(N(CCCl)S(C)(=O)=O)S(C)(=O)=O`, the Survivors is reported as 60%. `CCOC(=O)C(C)NC(=O)N(N(CCCl)S(C)(=O)=O)S(C)(=O)=O` (centres undefined) showed a Survivors of 80%.

Each compound was assayed on Mus musculus (assay: Average survival time of treated /control mice*100 was determined at a daily dose of 50 mg/kg). Conditions: not given.
Type: functional
Summary of the method: as §2
`CCOC(=O)C(Cc1ccccc1)NC(=O)N(N(CCCl)S(C)(=O)=O)S(C)(=O)=O` (centres undefined) was tested, and the T/C was 225%.

Each compound was assayed on Mus musculus (assay: %60 day survivors were determined for the compound as the mouse […] at dose 50 mg/kg). Conditions: not given.
Type: functional
Summary of the method: as §3
`CCOC(=O)C(Cc1ccccc1)NC(=O)N(N(CCCl)S(C)(=O)=O)S(C)(=O)=O` (centres undefined) showed a Survivors of 60%. `CCOC(=O)CNC(=O)N(N(CCCl)S(C)(=O)=O)S(C)(=O)=O` showed a Survivors of 80%. `CCOC(=O)C(C)NC(=O)N(N(CCCl)S(C)(=O)=O)S(C)(=O)=O` (centres undefined) was tested, and the Survivors was 100%.
